According to ChEMBL document CHEMBL1140715, “Structure-activity relationships of novel iron chelators for the treatment of iron overload disease: the methyl pyrazinylketone isonicotinoyl hydrazone series” (J Med Chem, 2008):

Columns and labels:
[1] = Antiproliferative activity against human […] cells by MTT assay; format: cell-based
Method in brief: (§1)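 MTT assay of cell proliferation; MTT colour formation directly proportional to viable cell number counted by Trypan blue staining. IC50 reported as mean ± SD of three experiments.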

[2] = Induction of intracellular iron mobilization in human […] cells relative to control; format: functional; set-up: concentration or dose not given beside the values
Method in brief: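 SK-N-MC cells prelabeled with 59Fe-Tf (0.75 µM) for 3 h at 37 °C, washed four times with ice-cold PBS, then incubated with chelator (50 µM) for 3 h at 37 °C. Released 59Fe in medium and cell pellet counted by γ-scintillation. Mean ± SD, three experiments, triplicate determinations.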

[3] = Partition coefficient, log P of the compound; format: physicochemical; settings: octanol/water
Method in brief: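 Octanol–water partition coefficient measured spectrophotometrically.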

MRC5 = experiment: Antiproliferative activity against human MRC5 cells by MTT assay; format: cell-based; method in brief: as §1

Row | logP [3] | Structure (SMILES) | IC50 [1] [µM] | Activity [2] [%] | IC50 (MRC5) [µM]
1 |  | Nc1ccc(C(=O)N/N=C/c2ccccn2)cc1 | > 80 |  | 
2 |  | O=C(NN=C(c1ccccn1)c1ccccn1)c1cccc(Br)c1 | 0.24 |  | 
3 |  | CC(=O)N(O)CCCCCNC(=O)CCC(=O)N(O)CCCCCNC(=O)CCC(=O)N(O)CCCCCN [DEFEROXAMINE] | 12.1 | 16 | 
4 |  | O=C(N/N=C/c1ccccn1)c1ccc(Br)cc1 | 17.7 |  | 
5 |  | O=C(N/N=C/c1ccccn1)c1ccncc1 | > 80 |  | 
6 |  | NC(=S)N/N=C/c1ncccc1N [TRIAPINE] | 0.66 |  | 
7 |  | O=C(N/N=C/c1ccccn1)c1ccc([N+](=O)[O-])cc1 | 35.5 |  | 
8 | 2.9 | C/C(=N\NC(=O)c1ccc(Br)cc1)c1cnccn1 | 1.22 | 31 | 2.94
9 |  | O=C(N/N=C/c1c(O)ccc2ccccc12)c1ccncc1 | 0.83 | 44 | 
10 |  | O=C(N/N=C/c1ccccn1)c1ccccc1 | 19.2 |  | 
11 | 2 | C/C(=N\NC(=O)c1ccc(C(F)(F)F)cc1)c1cnccn1 | 1.16 | 31 | 2.09
12 | 1.3 | C/C(=N\NC(=O)c1ccc(N)cc1)c1cnccn1 | 58.8 | 34 | > 80
13 |  | Cc1ncc(CO)c(/C=N/NC(=O)c2ccncc2)c1O [PYRIDOXAL ISONICOTINOYL HYDRAZONE] |  | 40 | 
14 |  | O=C(NN=C(c1ccccn1)c1ccccn1)c1ccccc1 | 3.04 |  | 
15 |  | O=C(N/N=C/c1ccccn1)c1ccc(O)cc1 | > 80 |  | 
16 |  | O=C(NN=C(c1ccccn1)c1ccccn1)c1ccc([N+](=O)[O-])cc1 | 0.26 |  | 
17 | 2.9 | C/C(=N\NC(=O)c1cccc(Br)c1)c1cnccn1 | 1.15 | 31 | 3.12
18 | 1.9 | C/C(=N\NC(=O)c1ccc(O)cc1)c1cnccn1 | 16.8 | 39 | > 80
19 |  | O=C(NN=C(c1ccccn1)c1ccccn1)c1ccc(C(F)(F)F)cc1 | 0.24 |  | 
20 | 1.9 | C/C(=N\NC(=O)c1ccccc1)c1cnccn1 [METHYL PYRAZINYLKETONE BENZOYL HYDRAZONE] | 3.62 | 31 | 7.04
21 | 2.1 | C/C(=N\NC(=O)c1ccc([N+](=O)[O-])cc1)c1cnccn1 | 1.39 | 31 | 2.87
22 | 1.2 | C/C(=N\NC(=O)c1ccncc1)c1cnccn1 [METHYL PYRAZINYLKETONE ISONICOTINOYL HYDRAZONE] | 5.79 | 31 | 25.2
23 |  | CN(C)C(=S)NN=C(c1ccccn1)c1ccccn1 | 0.001 |  | 
24 |  | O=C(NN=C(c1ccccn1)c1ccccn1)c1ccc(Br)cc1 | 0.3 |  | 
25 |  | O=C(N/N=C/c1ccccn1)c1cccs1 | 22.7 |  | 
26 | 2.6 | C/C(=N\NC(=O)c1cccs1)c1cnccn1 [METHYL PYRAZINYLKETONE THIOPHENECARBOXYL HYDRAZONE] | 2.13 | 31 | 5.54
27 |  | O=C(N/N=C/c1ccccn1)c1ccc(C(F)(F)F)cc1 | 22.4 |  | 
